Measurements as given in PMC5484360 (Journal of Applied Toxicology, 2017).
Read-outs that look alike come from different tables or passages of the source.

Assays:
[1] = assay type: in vitro ADME; settings: Protocol 1, pig skin, 30 min exposure, infinite dose, mean (%CV)
How it was run: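 Pig skin was shaved, trimmed to 2–3 mm and defatted, then mounted as 32 mm discs in Franz cells over 9 g l–1 NaCl and equilibrated 1 h at 32°C with stirring. Infinite dose (350 μl cm–2), 30 min exposure, excess removed, then 15 weighed tape strips over 18 mm, extracted with methanol. HSC came from TEWL; depth profiles were fitted to Fick's 2nd-law solution for KSC/v and DSC/HSC².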

[2] = assay type: in vitro ADME, human
[3] = assay type: in vitro ADME, human; settings: Protocol 2B; for Jss (steady state flux through the SC) / kp (permeation coefficient) / Mass balance / tlag (lag time): human SC; for Mass balance: 22 h; for tlag (lag time): from non-linear regression of cumulative amount penetrated vs. time
How it was run: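 Isolated SC on 0.22 μm SuPor membrane, thickness by digital micrometer; flow-through cells at 32°C, stirred, receptor DPBS+ at 25 μl/min, equilibrated ≥30 min before dosing; 22 h occluded incubation; donor sampled pre/post; SC dissolved in 1M NaOH, radioactivity counted with washes for mass balance. Jss from earliest linear slope, membrane-corrected; kp = Jss/C; KSC/v·HSC and DSC/HSC² by non-linear Fick's-second-law fit of cumulative absorbed vs time.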

[4] = Protocol 1, human skin, 30 min exposure, infinite dose, mean (%CV)
[5] = human skin, Equation (10) non-linear regression, mean (%CV)

SMILES	DSC/HSC ^2 [1]	KSC/v [1]	KSC/v ([1]; listed as 7‐EC)	DSC/HSC ^2 [2, 4]	KSC/v [2, 4]	KSC/v ([2]; Protocol 1, human skin, 30 min exposure, infinite dose, mean (%CV), listed as 7‐EC)	KSC/v ([2]; Protocol 1, single human donor in duplicate, 30 min exposure)	KSC/v ([2]; Protocol 1, single human donor in duplicate, 90 min exposure)	Jss (steady state flux through the SC) [3]	kp (permeation coefficient) [3]	Mass balance [3]	tlag (lag time) [3]	DSC/HSC ^2 [3, 5]	KSC/v [3, 5]	KSC/v ([1]; listed as caffeine)	KSC/v ([2]; Protocol 1, human skin, 30 min exposure, infinite dose, mean (%CV), listed as caffeine)
CCOc1ccc2ccc(=O)oc2c1 [7‐Ethoxycoumarin]	0.10 (44%) h^‐1	89.5 (4.6%)	89.5	0.030 (55%) h^‐1	39.5 (19%)	39.5	34.5 ± 6.4	46.0 ± 1.4	225 ng/cm^2	0.095 ± 0.188 ×10⁻⁶ cm/s	97.3 ± 1.4%	0.001 ± 0.004 h	0.078 (26%) h^‐1	0.019 (34%)	–	–
Cn1c(=O)c2c(ncn2C)n(C)c1=O [Caffeine]	–	1.27 (31%)	–	–	2.68 (20%)	–	–	–	1261429 ng/cm^2	0.154 ± 0.111 ×10⁻⁶ cm/s	99.7 ± 1.3%	1.82 ± 1.02 h	–	2.63 (70%)	1.27	2.68
Oc1cccc(O)c1 [Resorcinol]	–	–	–	–	–	–	–	–	2699031 ng/cm^2	0.233 ± 0.133 ×10⁻⁶ cm/s	99.2 ± 2.5%	2.13 ± 0.16 h	–	–	–	–
